# According to ChEMBL document CHEMBL4725346, “Syntheses and Evaluation of New Bisacridine Derivatives for Dual Binding of G-Quadruplex and i-Motif in Regulating Oncogene c-myc Expression” (J Med Chem, 2020):
# Active and inactive are the calls of the source. No cut-off for these calls is given here.
# Experiments:
# [1] = Stabilization of c-myc promoter i-motif DNA Py33 (unknown origin) assessed as effect on melting temperature at 5 uM by CD spectroscopy
# Outline: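 CD melting: Py33 at 1 µM in 1× BPES pH 6.4, with or without ligand. Annealed at 95 °C for 5 min, slowly cooled, then heated at 1 °C/min while monitoring 260 nm. Tm obtained by curve fitting.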
# SiHa [2] = test: Antitumor activity against human SiHa cells xenografted in BALB/c nude mouse assessed as reduction in tumor weight at 15 mg/kg, ip administered once per 2 days for 18 days relative to control; type: functional; set-up: scale not given: the % may be the effect or the level left; settings: time 18 day
# Outline: (§1)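 SiHa tumor fragments from donor xenografts (grown to about 1,000 mm³) implanted in the underarm of female BALB/c nude mice; six per group. Dosed ip once every two days for 18 days, saline as negative control, cisplatin 0.2 mg/kg as positive control. Tumor volume = length × width²/2. Tumors weighed at sacrifice.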
# SiHa [3] = test: Induction of apoptosis in human SiHa cells assessed as early apoptotic cells at 0.6 uM after 24 hrs by annexin V/FITC-propidium iodide staining-based flow cytometric method ( Rvb = 0.3%); type: functional
# A-375 = test: Antiproliferative activity against human A-375 cells after 48 hrs by MTT assay; type: functional, cell-based; settings: A-375, 48 h
# Outline: (§2)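 Cells seeded at 5.0×10^3 per well, pre-incubated 12 h at 37 °C, 5% CO2, then exposed to compounds for 48 h; DMSO-only control. MTT (2.5 mg/mL) added for 4 h, formazan dissolved in DMSO, absorbance at 570 nm. Each dose tested in triplicate; IC50 from percentage survival relative to negative control.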
# SiHa [4] = test: Effect on stability of c-myc RNA in human SiHa cells at 2.5 uM in presence of actinomycin D by RT-PCR method; type: functional, cell-based
# Outline: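 SiHa cells seeded at 2×10^5 per well, grown 24 h, then treated with 5 µg/mL actinomycin D plus 2.5 µM compound. Total RNA extracted at the indicated time points for RT-PCR.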
# Quadruplex DNA [5] = test: Binding affinity to c-myc promoter G-quadruplex/i-motif in human SiHa cells assessed as reduction in c-myc mRNA level incubated for 24 hrs by qRT-PCR analysis; type: cell-based; settings: dose microM 0.625-2.5, time 24.0 hrs
# Outline: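 SiHa cells at 0, 0.625, 1.25 and 2.5 μM for 24 h; DMSO control. Total RNA extracted with TRIzol. 1.5 μg RNA reverse-transcribed with oligo dT18 and M-MLV (42 °C 60 min). PCR of 30 cycles (95/58/72 °C), products run on 1.2% agarose. β-actin as internal control; three repeats.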
# Quadruplex DNA [6] = test: Binding affinity to 5'-biotin labeled c-myc promoter G-quadruplex DNA Pu27 (unknown origin) by surface plasmon resonance method; type: nucleic-acid assay
# Outline: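 SPR: 5'-biotin DNA diluted to 1 μM and captured (1000 RU) on a sensor chip, with a blank cell as reference. Running buffers: Py33 in 20 mM MES pH 5.8, 100 mM KCl, 0.05% Tween-20; Pu27 and duplex in 50 mM Tris-HCl pH 7.4, 100 mM KCl. Six ligand concentrations serially diluted from DMSO stock. Association 260 s, dissociation 300 s at 25 °C; NaOH regeneration; blank sensorgrams subtracted.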
# SiHa [7] = test: Antitumor activity against human SiHa cells xenografted in BALB/c nude mouse assessed as reduction in tumor volume at 15 mg/kg, ip administered once per 2 days for 18 days (reference value: 750 mm3); type: functional; settings: time 18 day; outline: as §1
# Quadruplex DNA [8] = test: Binding affinity to c-myc promoter G-quadruplex DNA Pu27 (unknown origin) at 50 uM by isothermal titration calorimetry; type: nucleic-acid assay
# Outline: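 ITC at 20 °C on degassed solutions. Cell held preformed DNA ([…]). Syringe held ligand in the same buffer (50 μM for Pu27, 20 μM for Py33). 28 injections of 10 μL at 4 min intervals. Heats of dilution from ligand-into-buffer runs subtracted before model fitting.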
# Quadruplex DNA [9] = test: Binding affinity to c-myc promoter G-quadruplex/i-motif in human CA46 cells assessed as reduction in c-myc mRNA transcription at 0.16 to 2.5 uM incubated for 24 hrs; type: cell-based; settings: dose microM 0.16-2.5, time 24.0 hrs
# [10] = Binding affinity to 5'-biotin labeled c-myc promoter i-motif DNA Py33 (unknown origin) by UV titration method
# [11] = Drug uptake in human SiHa cells; type: ADME, cell-based
# HCT-116 = test: Antiproliferative activity against human HCT-116 cells after 48 hrs by MTT assay; type: functional, cell-based; settings: HCT-116, 48 h; outline: as §2
# [12] = Stabilization of c-myc promoter i-motif DNA Py33 (unknown origin) assessed as decrease in negative peak intensity at pH 5.5 measured at 260 nanometer by CD spectroscopy
# Outline: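 Py33 at 1 µM in 1× BPES pH 5.5 (pH 6.8 random-coil reference), with or without ligand. Annealed at 95 °C for 5 min, cooled, kept at 4 °C overnight. CD spectra in a 4 mm cuvette over 230–350 nm, three scans averaged, buffer-corrected; peaks followed at 288 and 260 nm.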
# SiHa [13] = test: Induction of apoptosis in human SiHa cells assessed as necrotic cells at 2.4 uM after 24 hrs by annexin V/FITC-propidium iodide staining-based flow cytometric method ( Rvb = 0.1%); type: functional
# SiHa [14] = test: Inhibition of cell invasion in human SiHa cells at 0.5 uM by transwell assay relative to control; type: functional
# Outline: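 Transwell assay: SiHa cells incubated 24 h with 0.5 µM compound. Cell […] through the transwell was compared with an untreated control.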
# Quadruplex DNA [15] = test: Binding affinity to c-myc promoter G-quadruplex/i-motif in human SiHa cells assessed as reduction in c-myc mRNA level at 5 uM incubated for 24 hrs by qRT-PCR analysis; type: cell-based; set-up: scale not given: the % may be the effect or the level left
# Raji = test: Induction of apoptosis in human Raji cells at 0.6 to 2.4 uM after 24 hrs by propidium iodide staining based flow cytometry; type: functional, cell-based; settings: dose microM 0.6-2.4, time 24.0 hrs
# SiHa [16] = test: Induction of apoptosis in human SiHa cells assessed as decrease in caspase-7 level incubated for 24 hrs by Western blot analysis; type: functional, cell-based; settings: dose microM 0.6-2.4, time 24.0 hrs
# [17] = Toxicity in BALB/c nude mouse xenografted with human SiHa cells assessed as effect on liver weight at 15 mg/kg, ip administered once per 2 days for 18 days; type: organism-based; settings: in vivo, 432 h, time 18 day
# Outline: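 SiHa tumour fragments passaged from donor mice implanted in the underarm of female BALB/c nude mice (six per group). Compound given at 15 mg/kg ip once every two days for 18 days, with saline and cisplatin 0.2 mg/kg control groups. Body weight recorded every two days; at day 18 mice were sacrificed and organs weighed.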
# SiHa [18] = test: Induction of apoptosis in human SiHa cells assessed as decrease in caspase-9 level incubated for 24 hrs by Western blot analysis; type: functional, cell-based; settings: dose microM 0.6-2.4, time 24.0 hrs
# SiHa [19] = test: Inhibition of colony formation in human SiHa cells at 0.5 to 2 uM incubated for 9 days by crystal violet staining; type: functional, cell-based; settings: dose microM 0.5-2, time 9.0 day
# Outline: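 SiHa cells seeded at 500/well, pre-cultured 24 h at 37 °C/5% CO₂, then treated 9 days with compound at several concentrations. Cells washed with PBS, fixed 10 min in ice-cold methanol, stained 30 min with 0.5% crystal violet, dried and photographed.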
structure (smiles),measurement,setting,value
Cc1ccc2nc3ccc(C)cc3c(NCCCNCCNCCCNc3c4cc(C)ccc4nc4ccc(C)cc34)c2c1,Activity,[1],Active
same,Activity,SiHa [2],41.6%
same,Activity,SiHa [3],18.1%
same,IC50,A-375,0.28 µM
same,Activity,SiHa [4],inactive
same,Activity,Quadruplex DNA [5],Dose-dependent effect
same,Kd,Quadruplex DNA [6],7.7 µM
same,Activity,SiHa [7],450 mm3
same,Kd,Quadruplex DNA [8],0.81 µM
same,Activity,Quadruplex DNA [9],inactive
same,Activity,[10],Active
same,Drug uptake,[11],Active
same,IC50,HCT-116,0.15 µM
same,Activity,[12],Active
same,Activity,SiHa [13],5.5%
same,inhibition at 0.5 µM,SiHa [14],85%
same,Activity,Quadruplex DNA [15],< 92.7%
same,Activity,Raji,Active
same,Activity,SiHa [16],Dose-dependent effect
same,Activity,[17],Non-Toxic
same,Activity,SiHa [18],Dose-dependent effect
same,inhibition,SiHa [19],Active
